Laboratory results as given in ChEMBL document CHEMBL3526008, “Identification of amiodarone metabolites in human bile by ultraperformance liquid chromatography/quadrupole time-of-flight mass spectrometry” (Drug Metab Dispos, 2011).

Legend:
Liver microsome = test: Drug level in human liver microsomes assessed as compound formation treated with 50 uM amiodarone for 60 mins by UPLC-Q/TOF mass spectrometry in presence of NADPH; format: ADME; conditions: 1 h
Procedure, shortened: (§1)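 Pooled human liver microsomes at 1.0 mg/ml protein in 100 mM potassium phosphate pH 7.4, 37°C. Amiodarone 50 μM (DMSO 0.1% final). 3 min preincubation, then started with 2.0 mM NADPH. Stopped at 60 min with equal volume of ice-cold acetonitrile. Controls lacked NADPH or substrate. Duplicates. Analysed by UPLC-Q/TOF MS.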

[1] = Drug level in human liver S9 fraction assessed as compound formation treated with 50 uM amiodarone for 60 mins by UPLC-Q/TOF mass spectrometry in presence of NADPH; format: ADME, subcellular; conditions: s9, 1 h
Procedure, shortened: as §1, with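 “S9” for “microsomes”, “2.0” for “1.0”, “Quenched” for “Stopped”, “Read-out” for “Analysed”, “MS and UPLC-UV.” for “MS.”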

[2] = Retention time of the compound by UPLC-Q/TOF mass spectrometry; format: physicochemical
Procedure, shortened: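 UPLC on HSS T3 column (1.8 μm, 2.1 × 100 mm). Mobile phase 0.05% formic acid in water and in acetonitrile. Q/TOF detection in ES+ with leucine enkephalin lock mass.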

[3] = Drug level in arrhythmia patient bile treated with amiodarone at 200 mg/day, po for 7 days by UPLC-Q/TOF mass spectrometry; format: ADME, organism-based; conditions: human, in vivo, 168 h
Procedure, shortened: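 Three arrhythmia patients (66-89 y, 1 male, 2 female) with T-tube drainage after hepatobiliary surgery. Bile collected from T-tube at 1-h intervals (about 10 ml) over 24 h, stored at -20°C. Glucuronides hydrolysed with β-glucuronidase in 1 M citrate pH 5.0, 37°C, 16 h. Profiled by UPLC-Q/TOF on HSS T3 column, formic acid/acetonitrile gradient, ES+, m/z 80–1000.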

[4] = Drug level in human liver S9 fraction assessed as compound formation treated with 50 uM amiodarone for 60 mins by LC-UV analysis in presence of NADPH; format: ADME, subcellular; conditions: s9, 1 h
Procedure, shortened: as §1, with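 “S9” for “microsomes”, “2.0” for “1.0”, “Quenched” for “Stopped”, “Read-out” for “Analysed”, “MS and UPLC-UV.” for “MS.”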

[5] = Drug level in human liver S9 fraction assessed as alcohol dehydrogenase-mediated compound formation treated with 50 uM amiodarone for 60 mins by UPLC-Q/TOF mass spectrometry in presence of NADPH; format: ADME, subcellular; conditions: s9, 1 h
Procedure, shortened: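 Human liver S9 (2.0 mg/ml) in 100 mM potassium phosphate pH 7.4 at 37°C. Preincubated 10 min with or without 5 μM 4-methylpyrazole (final), then 50 μM amiodarone added. Incubated 60 min with 2.0 mM NADPH. Carboxylic acid metabolite compared by LC/MS between incubations with and without 4-MP. Duplicates.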

SMILES	Drug metabolism (Liver microsome)	Drug metabolism [1]	Retention_time [2]	Drug metabolism [3]	Drug metabolism [4]	Drug metabolism [5]
CCN(CC)CCOc1c(I)cc(C(=O)c2c(CCCCO)oc3ccccc23)cc1I	metabolite_detected	metabolite_detected	14.3 min	metabolite_detected		
CCN(CC)CCOc1c(I)cc(C(=O)c2c(CCC(C)O)oc3ccccc23)cc1I (stereo not drawn)	metabolite_detected	metabolite_detected	14.5 min	metabolite_detected		
CCCCc1oc2ccccc2c1C(=O)c1cc(I)c(OCCNCC)c(I)c1 [DESETHYLAMIODARONE]	metabolite_detected	metabolite_detected	17 min	metabolite_detected	metabolite_detected	
CCCCc1oc2ccccc2c1C(=O)c1cc(I)c(OCCO)c(I)c1	metabolite_detected	metabolite_detected	21.5 min	metabolite_detected		
CCN(CC)CCOc1ccc(C(=O)c2c(CCCC(=O)O)oc3ccccc23)cc1I		metabolite_detected	13.3 min	metabolite_detected		
CCN(CC)CCOc1c(I)cc(C(=O)c2c(CCCC(=O)O)oc3ccccc23)cc1I			14.2 min	metabolite_detected		metabolite_detected
CCCCc1oc2cc(O)ccc2c1C(=O)c1cc(I)c(OCCN(CC)CC)c(I)c1	metabolite_detected	metabolite_detected	15.5 min	metabolite_detected		
CCCCc1oc2ccccc2c1C(=O)c1ccc(OCCNCC)c(I)c1	metabolite_detected	metabolite_detected	16.2 min	metabolite_detected		
CCNCCOc1c(I)cc(C(=O)c2c(CCCC(=O)O)oc3ccccc23)cc1I		metabolite_detected	13.4 min	metabolite_detected		
CCCCc1oc2ccccc2c1C(=O)c1cc(I)c(O)c(I)c1	metabolite_detected	metabolite_detected	16.3 min	metabolite_detected		
